Results reported in article PMC6061410 (Clinical Drug Investigation, 2018).

Experiments:
[1] = Pharmacokinetics after single and multiple doses, part 1; format: in vivo, human; settings: for Tmax: median and range (minimum, maximum); for AUC(0-t): AUC0–24, young
Outline: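 Randomised 3:1 double-blind placebo-controlled groups (9 active, 3 placebo) of healthy young or elderly subjects took 5- or 25-mg tablets. Dosing was a single dose on day 1, QD or BID for 10 days from day 4, and a single dose on day 14. Fasted on days 1 and 14. Blood was sampled through day 23 and urine after first and last doses (QD only). Plasma/urine LC-MS/MS used a seven-point calibration. Geometric mean (%CV) values were reported.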

[2] = Intrinsic solubility; format: physicochemical
[3] = Pharmacokinetics of 25-mg single morning or evening dose, part 2; format: in vivo, human
Outline: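 Open-label two-period crossover in 12 healthy young subjects. Each took single fasted 25-mg doses, morning and evening, separated by a washout of at least 11 days. Blood was sampled pre-dose to 96 h and measured by LC-MS/MS. AUC0–tz, AUC0–∞ and Cmax were given as adjusted gMeans with evening/morning ratio and 90% CI. tmax was given as median (range).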

[4] = Effect of food intake; format: in vivo, human; settings: 25 mg; for Cmax: human, plasma, oral, Cmax at steady state, gMean
Outline: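 Healthy young (25 mg, group 2) and elderly (25 mg, group 5) subjects were dosed once daily with tablets. On day 12, group 2 dosed light-fed (standardised ~500 kcal breakfast 30 min pre-dose) and group 5 dosed light-fasted (no food ≥10 h before until 1 h after). Day 12 plasma profiles were compared with day 14 fasted profiles (no food ≥10 h before until 3.5 h after) as gMean ratios.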

[5] = tested on: CYP3A4; settings: cited from earlier work
[6] = young, 10 mg QD, multiple dose, gMean (%CV)
[7] = young, 10 mg QD, single dose, gMean (%CV)
[8] = young, 25 mg QD, multiple dose, gMean (%CV)
[9] = young, 25 mg QD, single dose, gMean (%CV)
[10] = young, 50 mg QD, multiple dose, gMean (%CV)
[11] = young, 50 mg QD, single dose, gMean (%CV)
[12] = young, 75 mg BID, single dose, gMean (%CV)
[13] = young, 75 mg QD, multiple dose, gMean (%CV)
[14] = young, 75 mg QD, single dose, gMean (%CV)
[15] = young subjects, standardised light breakfast

C[C@@H](Oc1ccc(S(C)(=O)=O)cc1C(=O)N1C[C@@H]2C[C@]2(c2cc(C(F)(F)F)on2)C1)C(F)(F)F [BI 425809]
Tmax ([1]; human, plasma, oral, 50 mg, tmax, young, 50 mg QD, single dose): 4.5 h | Tmax ([1]; human, plasma, oral, 50 mg, tmax,ss, elderly, 50 mg QD, multiple dose): 4.5 h | Tmax ([1]; human, plasma, oral, 50 mg, tmax,ss, young, 50 mg QD, multiple dose): 3.5 h | AUC(0-t) ([1]; human, plasma, oral, 75 mg, 75 mg BID, single dose, fed, gMean (%CV)): 12 µM·h | AUC(0-t) ([1]; human, plasma, oral, 75 mg, 75 mg QD, single dose, fasted, gMean (%CV)): 7.17 µM·h | AUC ([1]; human, plasma, oral, 75 mg, AUCτ,ss, young, 75 mg QD, multiple dose, gMean (%CV)): 16.5 µM·h | Cmax ([1]; human, plasma, oral, 75 mg, Cmax, young, 75 mg BID, single dose, fed, gMean (%CV)): 884 nM | Cmax ([1]; human, plasma, oral, 75 mg, Cmax, young, 75 mg QD, single dose, fasted, gMean (%CV)): 451 nM | Cmax ([1]; human, plasma, oral, 75 mg, Cmax,ss, young, 75 mg QD, multiple dose, gMean (%CV)): 1020 nM | Tmax ([1]; human, plasma, oral, 75 mg, tmax, young, 75 mg BID, single dose): 4.02 h | Tmax ([1]; human, plasma, oral, 75 mg, tmax,ss, young, 75 mg BID, multiple dose, tmax,22 given): 3.5 h | Tmax ([1]; human, plasma, oral, 75 mg, tmax,ss, young, 75 mg QD, multiple dose): 4.5 h | exposure multiple (AUC0–24 and Cmax), 75-mg BID dose group vs 25-mg dose group ([1]; in vivo): 3.2 fold | increase in AUCτ,ss, 75 mg BID vs. 75 mg QD ([1]; multiple dosing): 14% | increase in Cmax,ss, 75 mg BID vs. 75 mg QD ([1]; multiple dosing): 90% | Cmax ([1]; read-out: Cmax,ss, young, 10 mg QD, multiple dose, gMean (%CV)): 221 nM | AUCτ,ss,norm [1, 6]: 387 (22.2) nmol·h/L/mg | Cmax,ss,norm [1, 6]: 22.1 (19.5) nmol/L/mg | AUC0–24,norm [1, 7]: 141 (20.1) nmol·h/L/mg | Cmax,norm [1, 7]: 10.9 (19.0) nmol/L/mg | AUCτ,ss,norm [1, 8]: 425 (31.7) nmol·h/L/mg | Cmax,ss,norm [1, 8]: 23.3 (27.6) nmol/L/mg | AUC0–24,norm [1, 9]: 149 (18.2) nmol·h/L/mg | Cmax,norm [1, 9]: 11.1 (19.7) nmol/L/mg | AUCτ,ss,norm [1, 10]: 285 (29.4) nmol·h/L/mg | Cmax,ss,norm [1, 10]: 16.0 (26.3) nmol/L/mg | AUC0–24,norm [1, 11]: 120 (24.4) nmol·h/L/mg | Cmax,norm [1, 11]: 7.95 (28.7) nmol/L/mg | AUCτ,ss,norm ([1]; young, 75 mg BID, multiple dose, AUCτ,22,norm given, gMean (%CV)): 251 (20.2) nmol·h/L/mg | Cmax,ss,norm ([1]; young, 75 mg BID, multiple dose, Cmax,22,norm given, gMean (%CV)): 25.8 (17.2) nmol/L/mg | AUC0–24,norm [1, 12]: 160 (13.7) nmol·h/L/mg | Cmax,norm [1, 12]: 11.8 (8.72) nmol/L/mg | AUCτ,ss,norm [1, 13]: 220 (29.6) nmol·h/L/mg | Cmax,ss,norm [1, 13]: 13.6 (23.1) nmol/L/mg | AUC0–24,norm [1, 14]: 95.6 (17.9) nmol·h/L/mg | Cmax,norm [1, 14]: 6.01 (17.9) nmol/L/mg | intrinsic solubility [2]: low intrinsic solubility | AUC0–tz, adjusted gMean ratio evening/morning (90% CI) ([3]; 25 mg single dose): 120 (107–135) % | AUC0–∞, adjusted gMean ratio evening/morning (90% CI) ([3]; 25 mg single dose): 118 (104–134) % | Cmax, adjusted gMean ratio evening/morning (90% CI) ([3]; 25 mg single dose): 115 (98.1–136) % | higher gMean Cmax, evening compared with morning administration ([3]; 25 mg single dose, 90% CI 98.1–136): 15% | higher AUC0–tz, evening compared with morning administration ([3]; 25 mg single dose, 90% CI 107–135): 20% | AUC0–tz, adjusted gMean ([3]; 25 mg single evening dose, fasted): 8.41 µM·h | higher exposure, evening compared with morning ([3]; 25-mg tablet): 15–20% | AUC(0-t) ([3]; human, plasma, oral, 25 mg): 7 µM·h | Tmax ([3]; human, plasma, oral, 25 mg): 4.5 h | AUC(0-inf) ([3]; human, plasma, oral, 25 mg, AUC0–∞, adjusted gMean, 25 mg single morning dose, fasted): 8.77 µM·h | Cmax ([3]; human, plasma, oral, 25 mg, Cmax, adjusted gMean, 25 mg single morning dose, fasted): 241 nM | gMean ratio (light fed:light fasted) steady-state AUC [4]: 105.2% | gMean ratio (light fed:light fasted) steady-state Cmax [4]: 106.8% | gMean ratio (light fasted:fasted) steady-state AUC ([4]; elderly subjects): 104.5% | gMean ratio (light fasted:fasted) steady-state Cmax ([4]; elderly subjects): 108.3% | gMean ratio (light fed:fasted) steady-state AUC ([4]; young subjects): 114.0% | gMean ratio (light fed:fasted) steady-state Cmax ([4]; young subjects): 123.2% | increase in steady-state AUC, light fed compared with fasted [4, 15]: 14% | increase in steady-state Cmax, light fed compared with fasted [4, 15]: 23% | Cmax ([4]; healthy elderly subjects, fasted): 611 nM | Cmax ([4]; healthy elderly subjects, light fasted): 662 nM | Cmax ([4]; healthy young subjects, fasted): 574 nM | Cmax ([4]; healthy young subjects, fed (light fed)): 707 nM | role of CYP3A4 in metabolic pathway ([5]; drug–drug interaction study confirming in-vitro data): major component of the BI 425809 metabolic pathway | CYP3A4 induction ([5]; in-vitro and clinical studies): has the potential to induce CYP3A4 activity | metabolising enzyme ([5]; in-vitro and clinical studies): primarily metabolised by CYP3A4
